Experimental data as given in PubChem BioAssay.
Results filed as inconclusive are left out.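 The calls were made as follows, unless noted: active = viability increase at or above a cutoff of the median across tested compounds plus 3 SD (cut at about 8.5% in these data, passing the limit was not always enough); inconclusive = some gains above the cutoff, reason not given; inactive = the rest.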

Tests used:
[1] = OD615 S. cerevisiae growth inhibition, permissive medium, pilot counter-assay, permissive growth control for S. cerevisiae lifespan shortening project (AID 705;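 active = growth inhibition above 25% in both replicates, a cutoff set 3 SD above the mean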); conditions: OD615, 24 h, at 10 µM, active compounds read high
How it was run: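 System – S. cerevisiae with engineered DeaD lifespan system · Buffer or medium – SC raffinose/galactose permissive medium · Schedule – cells pre-grown 4 h, then 24 h compound exposure, 30 °C humidified · Technique – culture turbidity as optical density at 615 nm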

[2] = Restrictive medium S. cerevisiae growth inhibition, OD615, pilot screen of yeast lifespan reduction project, restrictive growth control (AID 706;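 active = growth inhibition above a set limit, 3 SD over mean compound inhibition, in both replicates, cut at about 43% in these data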;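 also: modified DeaD lifespan yeast strain shifted to restrictive glucose medium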); conditions: OD615, 48 h, at 10 µM, active compounds read high
How it was run: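 Material: engineered S. cerevisiae DeaD strain / Medium: glucose-based CSMM-D restrictive medium / Compound: single dose of 10 µM compound final, 0.25% DMSO / Timing: 4 h pre-incubation, 48 h exposure at 30 °C / Technique: OD615 absorbance reading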

[3] = viability gain of MRP-1-high H69AR cells under doxorubicin, pilot screen, MRP-1 activator project, CellTiter-Glo, duplicate (AID 807); conditions: H69AR viability with doxorubicin, CellTiter-Glo luminescence; at 10 µM; active compounds read high;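 also: compound pretreatment 18-22 h then 72 h combined with doxorubicin; 0% = doxorubicin alone and 100% = vehicle without doxorubicin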
[4] = growth suppression of beta-catenin knockout HCT116, pilot screen, human colon tumor cells (AID 823;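 active = cell viability at or below a set limit in both duplicate runs, the limit being the all-compound median minus 4 SD, cut at about 23% in these data, passing the limit was not always enough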;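 also: 0% = wells killed by 20 µM Hyamine and 100% = untreated DMSO cell wells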); conditions: CellTiter-Glo, 60 h, at 10 µM, active compounds read low
[5] = growth suppression of PTEN-deleted HCT116, pilot screen, cell-based, HCT116 clonal line, CellTiter-Glo (AID 824;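 active = viability at or below 27.92% in each of two runs, the all-compound median minus 4 SD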;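 also: 0% = 20 µM Hyamine control and 100% = vehicle cell control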); conditions: 60 h, at 10 µM, active compounds read low
[6] = inhibitors of the yeast RAM network, pilot screen, dse1pr::URA3 reporter, 5-FOA selection (AID 869;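 active = inhibition over a set limit, the all-compound mean plus 3 SD, in both replicate runs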;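 also: 0% = DMSO wells with no growth and 100% = 10 µM 1-NA-PP1 with full growth; RAM network block rescues cells from 5-FOA so hits raise OD615 growth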); conditions: S. cerevisiae dse1pr::URA3 5-FOA growth, OD615, 2 d; at 10 µM; active compounds read high; strain carries analog-sensitive mutant Cbk1 kinase
[7] = RAM signaling pathway blockade in yeast – S. cerevisiae, Pdr1DBD-CYC8 efflux-inhibited sensitized strain, primary screen (AID 1298;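 active = RAM network inhibition above 8.4% in each of two replicates, 3 SD over the compound average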;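 also: 0% = DMSO untreated cells without growth and 100% = 10 µM 1-NA-PP1 full growth; higher means more yeast growth rescued from 5-FOA killing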); conditions: S. cerevisiae cbk1-as DSE1-URA3 strain, 5-FOA growth OD615, 2 d; at 50 µM; active compounds read high

O=C1C2CCCN2C(c2ccccc2)N1c1ccc(F)cc1 (stereo not drawn)
inactive: growth inhibition [1] -1.42% | growth inhibition [2] 3.23% | viability increase [3] -2.06% | viability [4] 96.9% | viability [5] 89.3% | inhibition [6] 2.05% | RAM network inhibition [7] 2.34%

O=C(CN1C2=NCCCN2c2ccccc21)c1cccs1
inactive: growth inhibition [1] 1.83% | growth inhibition [2] -10.1% | viability increase [3] -3.27% | viability [4] 95.7% | viability [5] 92.1% | inhibition [6] 0.695% | RAM network inhibition [7] 4.72%

O=C(c1ccc(Cn2c(=O)[nH]c3ccccc3c2=O)cc1)N1CCN(c2ccccn2)CC1
inactive: growth inhibition [1] -11.8% | growth inhibition [2] -8.79% | viability increase [3] -2.12% | viability [4] 93.1% | viability [5] 78.6% | inhibition [6] 0.23% | RAM network inhibition [7] 8.38%

CN(Cc1ccccc1)C(=O)CCS(=O)(=O)c1ccc2c(c1)n(C)c(=O)c(=O)n2C
inactive: growth inhibition [1] -4.66% | growth inhibition [2] -4.58% | viability increase [3] 0.66% | viability [4] 95.7% | viability [5] 100% | inhibition [6] 1.23% | RAM network inhibition [7] 4.6%

COC(=O)CN(c1ccc(C(C)C)cc1)S(=O)(=O)c1c(C)[nH]c(=O)[nH]c1=O
inactive: growth inhibition [1] -0.6% | growth inhibition [2] 11.3% | viability increase [3] -2.38% | viability [4] 88.8% | viability [5] 94.6% | inhibition [6] 2.21% | RAM network inhibition [7] 2.71%

CCOC(=O)N1CCN(C(=O)CSc2nc3c(cnn3-c3ccccc3)c(=O)[nH]2)CC1
inactive: growth inhibition [1] -2.34% | growth inhibition [2] -4.3% | viability increase [3] -4.92% | viability [4] 98.9% | viability [5] 99% | inhibition [6] 0.19% | RAM network inhibition [7] -1.2%

C=CCNc1oc(COc2ccc(C)cc2)nc1C#N
inactive: growth inhibition [1] -7.16% | growth inhibition [2] 1.92% | viability increase [3] 4.36% | viability [4] 99.1% | viability [5] 97.3% | inhibition [6] 1.18% | RAM network inhibition [7] -0.52%

CCC(O)CNc1nc(SC)nc2sc3c(c12)CCN(C)C3 (stereo not drawn)
inactive: growth inhibition [1] -7.7% | growth inhibition [2] -14.2% | viability increase [3] -3.74% | viability [4] 99.2% | viability [5] 91.2% | inhibition [6] 2.08% | RAM network inhibition [7] 0.46%

COc1ccc(C2CC(=O)N3CN(c4ccc(C)c(Cl)c4)CSC3=C2C#N)cc1 (stereo not drawn)
inactive: growth inhibition [1] 5.58% | growth inhibition [2] 21.9% | viability increase [3] -5.36% | viability [4] 90.1% | viability [5] 89.5% | inhibition [6] 0.91% | RAM network inhibition [7] -1.96%

COc1ccc(O)c(-c2[nH]ncc2C(=O)c2ccccc2)c1
inactive: growth inhibition [1] -14.7% | growth inhibition [2] -2.28% | viability increase [3] -2.45% | viability [4] 101% | viability [5] 94.8% | inhibition [6] 1.27% | RAM network inhibition [7] 4.35%

CC1CC(C)CN(C(=O)c2cn(C)c3ccc(S(=O)(=O)N(C)C)cc3c2=O)C1 (stereo not drawn)
inactive: growth inhibition [1] -4.13% | growth inhibition [2] 14.5% | viability increase [3] -0.59% | viability [4] 114% | viability [5] 104% | inhibition [6] 2.47% | RAM network inhibition [7] 2.05%

O=C(NCS(=O)(=O)c1ccccc1)c1ccccc1
inactive: growth inhibition [1] -15.4% | growth inhibition [2] -4.22% | viability increase [3] -0.04% | viability [4] 101% | viability [5] 101% | inhibition [6] 0.675% | RAM network inhibition [7] 1.79%

COc1cc2[nH]c(=O)n(CCCCCC(=O)NCCCN3CCOCC3)c(=O)c2cc1OC
inactive: growth inhibition [1] -9.12% | growth inhibition [2] -24.8% | viability increase [3] -1.27% | viability [4] 97.8% | viability [5] 89.6% | inhibition [6] 0.585% | RAM network inhibition [7] -0.68%

CCc1cccc(NC(=O)CS(=O)Cc2nc(-c3ccc(C)cc3)oc2C)c1 (stereo not drawn)
inactive: growth inhibition [1] 9.24% | growth inhibition [2] 24.4% | viability increase [3] -1.87% | viability [4] 96.1% | viability [5] 87.1% | inhibition [6] 1.46% | RAM network inhibition [7] 3.37%

CCSc1nnc2c(n1)[nH]c1c(C)cccc12
inactive: growth inhibition [1] -6.89% | growth inhibition [2] -1.28% | viability increase [3] -5.1% | viability [4] 47.9% | viability [5] 65.5% | inhibition [6] 4% | RAM network inhibition [7] 4.68%

CC(C)Oc1ccc(N2CC(C(=O)Nc3ccc4c(c3)OCO4)CC2=O)cc1 (stereo not drawn)
inactive: growth inhibition [1] -13.3% | growth inhibition [2] -4.22% | viability increase [3] -0.37% | viability [4] 106% | viability [5] 99.5% | inhibition [6] 2.58% | RAM network inhibition [7] 4.96%

OC(CNCc1ccco1)COc1ccccc1 (stereo not drawn)
inactive: growth inhibition [1] -12.7% | growth inhibition [2] -10.2% | viability increase [3] 0.59% | viability [4] 100% | viability [5] 103% | inhibition [6] 1.44% | RAM network inhibition [7] 2.54%

N#Cc1nc(COc2ccccc2)oc1N1CCCCC1
inactive: growth inhibition [1] -9.45% | growth inhibition [2] 10.3% | viability increase [3] 2.53% | viability [4] 87.5% | viability [5] 88.9% | inhibition [6] 0.495% | RAM network inhibition [7] -1.83%

Cc1occc1-c1nnc(SCCCC(=O)c2ccc(F)cc2)n1C
inactive: growth inhibition [1] -1.02% | growth inhibition [2] 3.81% | viability increase [3] 0.66% | viability [4] 74.4% | viability [5] 87.4% | inhibition [6] 1.5% | RAM network inhibition [7] 6.28%

COc1ccccc1CNC(=O)c1nnc(Cc2ccc(Cl)cc2)o1
inactive: growth inhibition [1] -9.86% | growth inhibition [2] 15.4% | viability increase [3] 2.29% | viability [4] 103% | viability [5] 99.8% | inhibition [6] 1.81% | RAM network inhibition [7] 1.15%

N#CC1=C2C=CC=CN2CC1=O
inactive: growth inhibition [1] -23.9% | growth inhibition [2] -15.7% | viability increase [3] -2.42% | viability [4] 91.2% | viability [5] 93.1% | inhibition [6] 1.7% | RAM network inhibition [7] 2.23%

COc1ccc(-c2nc3cnccn3c2Nc2ccc3c(c2)OCO3)cc1
inactive: growth inhibition [1] -10.7% | growth inhibition [2] 3.96% | viability increase [3] -6.6% | viability [4] 70.9% | viability [5] 62.8% | inhibition [6] -0.105% | RAM network inhibition [7] 0.16%

Cc1nc2sc(C(c3cccs3)N3CCN(c4ccccc4)CC3)c(O)n2n1 (stereo not drawn)
inactive: growth inhibition [1] 0.19% | growth inhibition [2] 5.34% | viability increase [3] -0.21% | viability [4] 96.5% | viability [5] 94.8% | inhibition [6] 1.19% | RAM network inhibition [7] 2.14%

CCOC(=O)CCCSc1nc2sc(C)c(C)c2c(=O)[nH]1
inactive: growth inhibition [1] -12.1% | growth inhibition [2] -15.5% | viability increase [3] -0.74% | viability [4] 102% | viability [5] 98.5% | inhibition [6] 3.01% | RAM network inhibition [7] 3.95%
